How the values were obtained:
Mus musculus = test: Antipsychotic activity using locomotor activity (LMA)-inverted screen test in mice (i.p. admin.); assay type: functional; settings: ip, read-out: MED
Method in brief: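 Unfasted male Swiss-Webster mice, 20–30 g, nine per dose; ip 1 h before testing in 0.2% methocel, 10 mL/kg; 10, 30, 100 mg/kg, three replicates. Inverted-screen falloff over 60 s, then photocell locomotion for 60 min versus vehicle. MED = lowest dose giving >60% locomotor inhibition with <60% falloff.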

Rattus norvegicus [1] = organism: Rattus norvegicus; test: Activity against the suppression of high base line self stimulation with electrodes in the medial forebrain of the posterior hypothalamus of male hooded rats (Peroral admin.); assay type: functional; settings: po
Method in brief: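 Male hooded rats with electrodes in the medial forebrain bundle of the posterior hypothalamus; rapid high base-line self-stimulation rates served as base lines. Oral dosing, behaviour recorded continuously on cumulative recorders. Active if base-line rate was reduced by 50% for 1.5 h or more. Four rats per dose; ED50 by computer analysis (linear regression from doses bracketing the ED50).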

Rattus norvegicus [2] = test: The compound was tested (after peroral administration) for its ability to induce catalepsy in rats; assay type: functional; settings: po
Method in brief: (§1)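 Fasted male Long-Evans hooded rats, 180–220 g, used once; oral intubation, suspended in 0.2% methylcellulose if insoluble. At least three doses, eight rats per dose. Forepaws placed on a horizontal rod 11.5 cm high, read every 30 min for 1 h then hourly to 6 h, 24 h if needed. Partial scores summed; ED50 by nonlinear regression.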

[3] = Minimal effective dose required for signs of EPS in cebus monkeys; assay type: functional; settings: read-out: MED
Rattus norvegicus [4] = organism: Rattus norvegicus; test: The compound was tested for inhibition of sidman avoidance in rat; assay type: functional
Method in brief: (§2)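 Mature male Long-Evans rats or squirrel monkeys trained on a modified Sidman avoidance lever schedule with 0.5-s shock; 6-h sessions, given orally. Response expressed as % inhibition of nondrug avoidance responding, each animal its own control. At least three doses, four animals each, sessions at least 1 week apart; ED50 by nonlinear regression.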

Rattus norvegicus [5] = organism: Rattus norvegicus; test: The compound was tested for its ability to induced catalepsy in rats; assay type: functional; method in brief: as §1
[6] = The compound was tested for its ability to induced catalepsy in squirrel monkeys; assay type: functional
Method in brief: (§3)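 Adult squirrel monkeys, 600–1000 g, fasted overnight, oral dosing with at least 1 week between dosings. Observed hourly for at least 6 h and at 24 h. Four animals per dose, at least three doses; ED50 by nonlinear regression for quantal data.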

[7] = The compound was tested for inhibition of sidman avoidance in squirrel monkeys; assay type: functional; method in brief: as §2
[8] = Minimal effective dose (after peroral administration) required for signs of EPS in cebus monkeys; assay type: functional; settings: po; read-out: MED
Rattus norvegicus [9] = test: The compound was tested (after peroral administration) for inhibition of sidman avoidance in rat; assay type: functional; settings: po; method in brief: as §2
[10] = The compound was (after peroral administration) tested for inhibition of sidman avoidance in squirrel monkeys; assay type: functional; settings: po; method in brief: as §2
[11] = The compound was tested (after peroral administration) for its ability to induced catalepsy in squirrel monkeys; assay type: functional; settings: po; method in brief: as §3
[12] = molecular target: T1, Adrenergic receptor alpha-1 (Rattus norvegicus, UniProt P15823+P23944+P43140)
T1 sequence (P15823 whole entry): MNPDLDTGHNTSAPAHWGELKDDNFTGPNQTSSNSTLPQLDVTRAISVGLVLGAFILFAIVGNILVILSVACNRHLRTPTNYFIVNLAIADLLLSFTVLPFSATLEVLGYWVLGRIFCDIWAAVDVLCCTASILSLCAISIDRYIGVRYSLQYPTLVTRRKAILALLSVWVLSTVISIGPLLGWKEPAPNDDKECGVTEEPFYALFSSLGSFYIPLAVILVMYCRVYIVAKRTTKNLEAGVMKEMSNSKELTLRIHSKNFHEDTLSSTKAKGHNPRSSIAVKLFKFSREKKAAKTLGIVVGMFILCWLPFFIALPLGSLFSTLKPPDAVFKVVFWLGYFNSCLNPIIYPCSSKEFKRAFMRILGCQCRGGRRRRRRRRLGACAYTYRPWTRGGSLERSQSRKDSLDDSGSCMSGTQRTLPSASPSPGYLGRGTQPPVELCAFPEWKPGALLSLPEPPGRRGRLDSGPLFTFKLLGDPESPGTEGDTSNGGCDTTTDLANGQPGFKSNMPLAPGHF
T1 sequence (P23944 whole entry): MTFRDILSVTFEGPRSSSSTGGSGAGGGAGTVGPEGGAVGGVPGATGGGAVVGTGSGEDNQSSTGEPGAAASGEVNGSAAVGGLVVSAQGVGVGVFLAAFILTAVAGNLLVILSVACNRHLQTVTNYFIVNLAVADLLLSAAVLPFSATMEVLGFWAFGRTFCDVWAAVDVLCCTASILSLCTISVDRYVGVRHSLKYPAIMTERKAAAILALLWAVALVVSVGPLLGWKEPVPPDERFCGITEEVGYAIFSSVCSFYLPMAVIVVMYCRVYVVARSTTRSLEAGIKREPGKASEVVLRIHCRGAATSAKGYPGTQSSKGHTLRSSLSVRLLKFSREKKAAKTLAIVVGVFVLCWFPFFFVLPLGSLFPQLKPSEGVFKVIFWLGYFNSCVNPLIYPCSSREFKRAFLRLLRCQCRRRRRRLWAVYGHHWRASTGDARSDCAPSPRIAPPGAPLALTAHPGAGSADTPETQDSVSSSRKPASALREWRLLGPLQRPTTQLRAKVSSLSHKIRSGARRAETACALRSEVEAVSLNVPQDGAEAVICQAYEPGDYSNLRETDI
T1 sequence (P43140 whole entry): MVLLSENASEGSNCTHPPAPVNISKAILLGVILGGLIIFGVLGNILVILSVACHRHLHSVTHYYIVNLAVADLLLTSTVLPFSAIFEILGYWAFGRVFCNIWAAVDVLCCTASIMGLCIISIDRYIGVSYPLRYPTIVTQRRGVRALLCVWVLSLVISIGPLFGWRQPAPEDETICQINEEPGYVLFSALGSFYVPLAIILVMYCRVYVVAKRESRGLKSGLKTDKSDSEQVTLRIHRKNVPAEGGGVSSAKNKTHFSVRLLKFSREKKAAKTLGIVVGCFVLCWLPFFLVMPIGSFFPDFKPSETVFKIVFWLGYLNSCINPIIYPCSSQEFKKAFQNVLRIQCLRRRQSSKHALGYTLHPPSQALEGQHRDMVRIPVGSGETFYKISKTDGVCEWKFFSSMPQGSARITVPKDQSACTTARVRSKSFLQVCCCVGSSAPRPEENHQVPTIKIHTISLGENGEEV

[13] = molecular target: Muscarinic acetylcholine receptor; test: The compound was tested for inhibition of [3H]QNB binding to Muscarinic acetylcholine receptor; assay type: protein assay

SMILES | minimal effective dose (Mus musculus) | ED50 (Rattus norvegicus [1]) | ED50 (Rattus norvegicus [2]) | other results
Cc1ccc(N2CNC(=O)C23CCN(CCCN(c2ccc(F)cc2)c2ccc(F)cc2)CC3)cc1 | ≤ 10 mg/kg | > 16 mg/kg |  | 
O=C1N(CO)CN(c2ccccc2)C12CCN(CCCN(c1ccc(F)cc1)c1ccc(F)cc1)CC2 | < 10 mg/kg | 0.89 mg/kg | 11 mg/kg | 
CN1CCN(C2=Nc3cc(Cl)ccc3Nc3ccccc32)CC1 [CLOZAPINE] | 10 mg/kg |  |  | minimal effective dose [3]: > 30 mg/kg; ED50 (Rattus norvegicus [4]): 14.4 mg/kg; ED50 (Rattus norvegicus [5]): 133 mg/kg; ED50 [6]: > 50 mg/kg; ED50 [7]: 4.1 mg/kg
O=C1NCN(c2cccc(C(F)(F)F)c2)C12CCN(CCCN(c1ccc(F)cc1)c1ccc(F)cc1)CC2 | > 100 mg/kg |  |  | 
CC(=O)OCN1CN(c2ccccc2)C2(CCN(CCCN(c3ccc(F)cc3)c3ccc(F)cc3)CC2)C1=O | < 10 mg/kg | 1.03 mg/kg | 17 mg/kg | 
COc1ccc(N2CNC(=O)C23CCN(CCCN(c2ccc(F)cc2)c2ccc(F)cc2)CC3)cc1 | 30 mg/kg | > 16 mg/kg |  | 
O=C1N(CC2CC2)CN(c2ccccc2)C12CCN(CCCN(c1ccc(F)cc1)c1ccc(F)cc1)CC2 | 30 mg/kg | 8.39 mg/kg | 200 mg/kg | 
CN1CN(c2ccccc2)C2(CCN(CCCN(c3ccc(F)cc3)c3ccc(F)cc3)CC2)C1=O | ≤ 10 mg/kg | 2.84 mg/kg | 33 mg/kg | 
C=CCN1CN(c2ccccc2)C2(CCN(CCCN(c3ccc(F)cc3)c3ccc(F)cc3)CC2)C1=O | ≤ 10 mg/kg | 1.06 mg/kg | 22 mg/kg | 
O=C1NCN(c2ccc(Cl)cc2)C12CCN(CCCN(c1ccc(F)cc1)c1ccc(F)cc1)CC2 | 30 mg/kg | 2 mg/kg |  | 
O=C1NCN(c2ccccc2F)C12CCN(CCCN(c1ccc(F)cc1)c1ccc(F)cc1)CC2 |  | > 16 mg/kg |  | 
O=C1NCN(c2ccccc2)C12CCN(CCCN(c1ccc(F)cc1)c1ccc(F)cc1)CC2 | 5 mg/kg |  | 81 mg/kg | minimal effective dose [8]: 2.5 mg/kg; ED50 (Rattus norvegicus [9]): 2.8 mg/kg; ED50 [10]: 1.7 mg/kg; ED50 [11]: 30 mg/kg; IC50 [12]: > 1000 nM; IC50 [13]: > 100 nM
CN1CN(c2cccc(C(F)(F)F)c2)C2(CCN(CCCN(c3ccc(F)cc3)c3ccc(F)cc3)CC2)C1=O | 30 mg/kg | > 16 mg/kg |  | 
O=C1N(Cc2ccccc2)CN(c2ccccc2)C12CCN(CCCN(c1ccc(F)cc1)c1ccc(F)cc1)CC2 | > 100 mg/kg |  |  | 
CCN(CC)CCN1CN(c2ccccc2)C2(CCN(CCCN(c3ccc(F)cc3)c3ccc(F)cc3)CC2)C1=O | ≤ 10 mg/kg | 5.65 mg/kg | 138 mg/kg | 
O=C(CCCN1CCC2(CC1)C(=O)NCN2c1ccccc1)c1ccc(F)cc1 [SPIPERONE] | < 10 mg/kg | 1.28 mg/kg | 10.8 mg/kg | 
O=C(CCCN1CCC(O)(c2ccc(Cl)cc2)CC1)c1ccc(F)cc1 [HALOPERIDOL] | 0.3 mg/kg | 0.14 mg/kg | 0.1 mg/kg | minimal effective dose [3]: 0.3 mg/kg; ED50 (Rattus norvegicus [4]): 0.3 mg/kg; ED50 (Rattus norvegicus [5]): 0.47 mg/kg; ED50 [6]: 2 mg/kg; ED50 [7]: 0.26 mg/kg
CN(C)CCCN1CN(c2ccccc2)C2(CCN(CCCN(c3ccc(F)cc3)c3ccc(F)cc3)CC2)C1=O |  | 16 mg/kg | 200 mg/kg | 
CN1CN(c2ccc(F)cc2)C2(CCN(CCCN(c3ccc(F)cc3)c3ccc(F)cc3)CC2)C1=O | ≤ 10 mg/kg | 0.96 mg/kg | 54 mg/kg | 
O=C1NCN(c2ccc(F)cc2)C12CCN(CCCN(c1ccc(F)cc1)c1ccc(F)cc1)CC2 | ≤ 10 mg/kg | 0.55 mg/kg | 4.5 mg/kg | 
CC(C)c1ccc(N2CNC(=O)C23CCN(CCCN(c2ccc(F)cc2)c2ccc(F)cc2)CC3)cc1 | > 100 mg/kg |  |  | 
O=C1N(COCc2ccccc2)CN(c2ccccc2)C12CCN(CCCN(c1ccc(F)cc1)c1ccc(F)cc1)CC2 | 100 mg/kg | > 16 mg/kg |  | 
O=C1NCN(c2cccc(F)c2)C12CCN(CCCN(c1ccc(F)cc1)c1ccc(F)cc1)CC2 | 30 mg/kg | 0.78 mg/kg | 4.1 mg/kg | 

Source: ChEMBL document CHEMBL1123131, “Examination of a series of 8-[3-[bis(4-fluorophenyl)amino]propyl]-1-aryl-1,3,8- triazaspiro[4.5]decan-4-ones as potential antipsychotic agents” (J Med Chem, 1985)
